The text below walks through data of ChEMBL document CHEMBL1157507, “Design, synthesis, and evaluation of novel mutual prodrugs (hybrid drugs) of all-trans-retinoic acid and histone deacetylase inhibitors with enhanced anticancer activities in breast and prostate cancer cells in vitro” (J Med Chem, 2008).

A value given as a limit tells only on which side of the number the result lay.

Data set [1] has as its system PC-3. Kind of data set: Growth inhibition of human PC3 cells after 5 days by MTT assay. In kind it is functional. The settings on record: PC-3, 120 h. The method in brief:
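PC-3 cells in RPMI 1640 with 10% FBS and 1% penicillin/streptomycin (37 °C, 5% CO2) were seeded at 2 × 10⁴/well and allowed to adhere 24 h. They were dosed over a concentration range in 10% DMSO/90% ethanol for 5 days, with drug and medium renewed on day 3. MTT (0.5 mg/mL) was added for 2 h, formazan dissolved in DMSO, and A560 read. Triplicate wells, ≥3 experiments; GI50 from nonlinear regression.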
Background: Tetrazolium dyes change colour on reduction, which living cells bring about.

The subject of another data set is MDA-MB-231. Kind of data set: Growth inhibition of human MDA-MB-231 cells after 5 days by MTT assay. It is filed as functional. The note with it: MDA-MB-231, 120 h.
A further data set relates to Serum. Put plainly: Stability in 80% human serum in 0.02 M phosphate buffer at pH 7.2 after 24 hrs. In kind it is ADME, cell-free. The note with it: pH 7.2, 24 h. The method, boiled down:
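Each agent was incubated 24 h at 37 °C in 80% human serum containing 20% 0.02 M phosphate buffer, pH 7.2. Samples were extracted and analysed by reverse-phase C18 HPLC with photodiode-array detection: 350 nm for ATRA and prodrugs, 245 nm for HDIs. The gradient ran from 20 mM ammonium acetate/methanol (50:50) to methanol at 0.8 mL/min.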

Data set [2] has as its system MCF7. Kind of data set: Growth inhibition of human MCF7 cells after 5 days by MTT assay. The note with it: MCF7, 120 h. In kind it is functional.
Data set [3] has as its system MCF7. Put plainly: Growth inhibition of human MCF7 cells expressing HOX-B7 after 5 days by MTT assay. The note with it: MCF7, 120 h. It is filed as functional.
The test system of data set [4] is MCF7. Kind of data set: Growth inhibition of human tamoxifen-resistant MCF7 cells after 5 days by MTT assay. In kind it is functional. The settings on record: MCF7, 120 h.
Data set [5] concerns MCF7. Kind of data set: Growth inhibition of long-term letrozole cultured human MCF7 cells after 5 days by MTT assay. In kind it is functional. The settings on record: MCF7, 120 h.
Data set [6] deals with PC-3. Put plainly: Growth inhibition of human PC3 cells at 20 uM after 5 days by MTT assay. It is filed as functional. The settings on record: PC-3, 120 h. The method in brief:
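PC-3 cells in RPMI 1640 with 10% FBS were seeded at 2 × 10⁴/well, adhered 24 h, then given a single 20 µM concentration in 10% DMSO/90% ethanol for 5 days, with renewal on day 3. Growth was read by MTT (0.5 mg/mL, 2 h, formazan in DMSO, A560). Triplicate wells; at least three independent experiments.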

For `CC1=C(/C=C/C(C)=C/C=C/C(C)=C/C(=O)Oc2ccc(COC(=O)Nc3ccccc3NC(=O)c3ccc(CNC(=O)OCc4cccnc4)cc3)cc2)C(C)(C)CCC1`, the GI50 – broadly, the concentration at which growth is held to half of that of the control – with PC-3 [1] was determined as 0.18 µM; in the data set with MDA-MB-231 it was 0.17 µM; in the data set with MCF7 [2] it was 0.06 µM; with MCF7 [3], 0.72 µM; with MCF7 [4] it was 0.21 µM. Moreover, in the data set on Serum, the Stability entry is “Stable”.
Regarding `CC1=C(/C=C/C(C)=C/C=C/C(C)=C/C(=O)OCOC(=O)NCC(=O)Nc2ccccc2NC(=O)c2ccc(CNC(=O)OCc3cccnc3)cc2)C(C)(C)CCC1`, the GI50 in the data set with MCF7 [5] is 0.02 µM; in the data set with PC-3 [1], 0.04 µM; in the data set with MDA-MB-231, 0.94 µM; in the data set on MCF7 [2], 0.15 µM; in the data set on MCF7 [3] it was 0.006 µM; in the data set on MCF7 [4] it was 0.02 µM.
Take `CCCC(=O)OCc1ccc(OC(=O)/C=C(C)/C=C/C=C(C)/C=C/C2=C(C)CCCC2(C)C)cc1`: the GI50 in the data set with PC-3 [1] turned out to be 1.02 µM; with MDA-MB-231, 0.01 µM. Further, in the data set with Serum, the Stability result is given as “Stable”. Further, the inhibition (commonly the drop in the measured response relative to a control, in per cent) at 20 µM with PC-3 [6] is 80%.
Take `CC(=O)Nc1ccc(C(=O)Nc2ccccc2NC(=O)CNC(=O)OCOC(=O)/C=C(C)/C=C/C=C(C)/C=C/C2=C(C)CCCC2(C)C)cc1`: the GI50 is 4.27 µM with PC-3 [1]; 0.63 µM in the data set with MDA-MB-231; 0.25 µM with MCF7 [2]; 1.2 µM with MCF7 [3]; 0.17 µM in the data set with MCF7 [4]. In addition, the Stability result in the data set on Serum is “Stable”.
With `CC(=O)Nc1ccc(C(=O)Nc2ccccc2NC(=O)OCc2ccc(OC(=O)/C=C(C)/C=C/C=C(C)/C=C/C3=C(C)CCCC3(C)C)cc2)cc1`, the GI50 in the data set on PC-3 [1] was determined as 0.87 µM; in the data set with MDA-MB-231, 0.02 µM; with MCF7 [2] it was 0.52 µM; in the data set on MCF7 [3], 8.13 µM; in the data set with MCF7 [4], 0.08 µM. In addition, the Stability result in the data set with Serum is “Stable”.
Regarding `NCC(=O)Nc1ccccc1NC(=O)c1ccc(CNC(=O)OCc2cccnc2)cc1`, in the data set on Serum, the Stability result is “Stable”.
Take `CCCC(=O)[O-].[Na+]` [SODIUM BUTYRATE]: the GI50 in the data set with PC-3 [1] was 72.4 µM; in the data set with MDA-MB-231, above 1000 µM.
In the same order, the values of `CC(=O)Nc1ccc(C(=O)Nc2ccccc2N)cc1` [TACEDINALINE] are 0.29 µM and 0.17 µM.
In the case of `CC1=C(/C=C/C(C)=C/C=C/C(C)=C/C(=O)O)C(C)(C)CCC1` [TRETINOIN], the concentration for 50% growth inhibition (GI50) is 7.6 µM in the data set on PC-3 [1] and 10.8 µM with MDA-MB-231.
